# HTR1A agonist: 5-HT1a (human) receptor agonism; actives 0.56% (n = 65,000); activation, % at 10 µM; CHO 5-HT1a Ga15 NFAT-bla reporter, FRET ratio; 0% basal, 100% maximal reference agonist;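 active = activation above the screen-wide mean activation plus 3 SD, cut at about 19% in these data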;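 note: 0% = DMSO wells and 100% = 5-CT at EC100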
# S1P1 ag pot: activates or potentiates agonism at human S1P1 receptor. activation, % at 9.5 µM. AID 449. S1P1 CRE-bla cells, forskolin, beta-lactamase FRET, potentiator mode; S1P1 agonist co-added at EC20, 2 nM; 100% = saturating reference agonist, 0% = basal. P21453. actives 0.57% (n = 56,000);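 active = activation above a cutoff set at the mean activation of all tested compounds plus 3 SD, cut at about 54% in these data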;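 note: forskolin at 4 µM as EC80 and the EC20 agonist is SEW2871; 100% = SEW2871 at its EC100 plus forskolin at EC80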
# 5-HT1A blocker: blocks the human serotonin 5-HT1a receptor | P08908 | CHO 5-HT1a Ga15 NFAT-bla reporter, antagonist mode | inhibition, % at 10 µM | actives 0.68% (n = 62,000) | AID 612;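 active = inhibition above the mean of all tested compounds plus 3 SD, cut at about 43% in these data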;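 note: receptor stimulated by 5-CT agonist at 100 nM near EC80; beta-lactamase reporter measured by ratiometric fluorescence of a cleavable substrate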
# HTR1E antagonist: blocks the human 5-HT1E serotonin receptor; inhibition, % at 6 µM; CHO 5-HT1E Ga15 NFAT-bla reporter, FRET, antagonist; actives 0.99% (n = 65,000);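 active = inhibition above a set limit, the mean inhibition across every tested compound plus 3 SD, cut at about 29% in these data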;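 note: signal is the 460 over 535 nm emission ratio of beta-lactamase substrate; 0% = agonist plus DMSO wells and 100% = wells without agonist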
# S1P3 agonist: S1P3 (human) receptor agonism; Q99500; activation, % at 4.5 µM; S1P3 NFAT-BLA reporter cells, FRET ratio; relative to 1 µM S1P, basal subtracted; actives 0.1% (n = 60,000);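 active = activation above the screen-wide mean plus 3 SD, cut at about 4.5% in these data, passing the limit was not always enough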
# Target sequence (Q99500 whole entry, looked up): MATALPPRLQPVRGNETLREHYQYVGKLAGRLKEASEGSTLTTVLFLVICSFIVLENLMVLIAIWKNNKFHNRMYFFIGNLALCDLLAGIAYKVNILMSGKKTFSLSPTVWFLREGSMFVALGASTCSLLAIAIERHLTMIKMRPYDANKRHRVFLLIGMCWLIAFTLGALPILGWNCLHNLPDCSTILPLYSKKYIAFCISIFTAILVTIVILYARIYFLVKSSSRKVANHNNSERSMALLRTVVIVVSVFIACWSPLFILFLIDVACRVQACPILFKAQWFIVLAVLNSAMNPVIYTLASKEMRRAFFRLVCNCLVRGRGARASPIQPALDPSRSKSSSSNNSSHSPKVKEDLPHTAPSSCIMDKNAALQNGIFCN
#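 material = human S1P3 NFAT-BLA reporter CHO cells | schedule = 4 h compound at 37 °C, 2 h substrate at RT | measured by = fluorescent BLA substrate, ex 405 nm, em 460/535 nm ratio | controls = 1 µM S1P reference | replication = primary once, confirmation triplicate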
# HTR1E agonist: activates the human 5-HT1E serotonin receptor; AID 574; activation, % at 6 µM; P28566; actives 0.69% (n = 65,000); CHO 5-HT1E Ga15 NFAT-bla reporter, FRET; 0% DMSO wells, 100% control agonist wells;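 active = activation above a set limit, the screen-wide mean activation plus 3 SD, cut at about 8.5% in these data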;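 note: 100% = positive control agonist at 1 µM giving full maximal response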
# An asterisk follows results filed as active; · = not tested or not shown. Shown are actives, neighbours in structure and some others; about 3% of the full set was active somewhere.
SMILES,HTR1A agonist,S1P1 ag pot,5-HT1A blocker,HTR1E antagonist,S1P3 agonist,HTR1E agonist
CC1=C(C#N)c2nc(N)c(C#N)c(C)c2/C1=C\c1ccccc1,0,-21,-6,-8,-2,0
CCC1CCCCN1C(=O)CSc1nnc(-c2ccco2)o1 (stereo unspecified),2,12,6,8,-1,-1
O=C(c1noc2c1CCCC2)N1CCN(C(c2ccccc2)c2ccccc2)CC1,-4,30,0,-7,0,0
CCC(C(=O)Nc1cnccn1)c1ccccc1 (stereo unspecified),-3,-2,-3,-4,0,18*
Cc1cc(=O)oc2cc(OCC(O)CN3CCN(c4ccc(F)cc4)CC3)ccc12 (stereo unspecified),1,·,17,3,·,-1
O=C(Nc1ccc2c(c1)OCCO2)C1CCCN1S(=O)(=O)c1cccc2cccnc12 (stereo unspecified),75*,6,5,1,0,-1
Cn1c(Cn2c(=O)sc3ccccc32)nnc1SCC(=O)NCc1ccc(F)cc1,40*,-6,-11,-24,0,0
COCCn1c(SCc2ccc(C(=O)OC)o2)nc2ccccc2c1=O,-1,-9,24,21,0,-1
COCCCn1c(-c2ccsc2)nc2c1c(=O)[nH]c(=O)n2Cc1ccccc1,5,-10,-10,6,0,0
COc1ccc(CN2CCN(c3ncccn3)CC2)c(OC)c1,4,-19,0,-4,-1,2
CCC(C)(C)n1nnnc1C(c1ccc(O)c(OC)c1)N1CCN(c2nc3ccccc3s2)CC1 (stereo unspecified),0,5,26,5,-1,25*
COc1ccc(Oc2ccc(S(=O)(=O)N3CCCCC3)cc2S(=O)(=O)N2CCCCC2)cc1,0,·,-26,11,·,0
Cc1c(Cl)cccc1-n1nnnc1-c1cccs1,-2,3,8,7,0,0
O=S(=O)(c1ccccc1)N1CCN(C2CCCCCCC2)CC1,1,·,7,-1,-1,33*
COc1cc(C(=O)N2CCN(c3cc(Cl)ccc3Cl)CC2)cc(OC)c1OC,0,0,22,64*,-1,0
COc1ccc(S(=O)(=O)n2nc(OC(=O)c3ccccc3Br)cc2N)cc1,-3,40,18,-2,0,-1
COc1ccc(-c2cc(C(=O)N3CCN(C(c4ccccc4)c4ccccc4)CC3)no2)cc1OC,-2,0,37,-25,0,2
COc1ccc(Cl)cc1-c1nc(-c2ccc(NC(=O)c3ccncc3)cc2)no1,-2,26,-8,0,0,0
CC(=O)Nc1cc(OC(C)=O)c2nonc2c1OC(C)=O,7,98*,78*,103*,-2,1
Cc1ccc(OCc2nc(-c3ccccc3)no2)c(C)c1,-2,78*,-1,-4,-1,0
CCCCN=c1sc(C(=O)OC)cc(=O)n1CCCC,0,·,-12,0,·,-1
C=C1[C@@H](C)C2[C@H](Cc3ccccc3)NC(=O)[C@]23OC(=O)CC[C@H](O)CCC[C@H](C)C/C=C/[C@H]3[C@@H]1O (stereo partly specified),-2,-3,·,34*,3,0
COc1ccccc1CCn1cnc2c3cc(C)ccc3n(C)c2c1=O,-1,-23,2,-9,0,0
CCOc1cc(NC2CS(=O)(=O)CC2O)c(OCC)cc1NC(=O)c1ccccc1 (stereo unspecified),-3,2,0,2,-1,0
Cc1ccc(-c2nnn(CC(=O)N(Cc3ccccc3)C(C(=O)NC3CCCC3)c3ccncc3)n2)o1 (stereo unspecified),1,-16,4,-10,-1,0
SMILES,HTR1A agonist,S1P1 ag pot,5-HT1A blocker,HTR1E antagonist,S1P3 agonist,HTR1E agonist
CC(C)(C)C1CCC2(CC1)C(C#N)=C(SCC(=O)Nc1ccccc1)NC(=O)C2C#N (stereo unspecified),9,79*,·,8,-4,1
Cc1ccc(NC(=O)CCSc2nnnn2-c2ccc3c(c2)OCO3)cc1C,2,18,4,7,-1,-1
Cc1cc(C)n(-c2ccc(C(=O)NC3=NCCS3)cc2)n1,2,10,12,0,-1,2
COc1ccc(S(=O)(=O)N2CCCCC2)cc1C(C)C,0,13,10,5,0,34*
Cc1cccc(-c2cc3nc4c(c(N5CCC6(CC5)OCCO6)n3n2)CCCC4)c1,-3,-11,8,15,0,0
COc1cc(OC)nc(NC(=O)CSc2nnc(-c3ccccc3)n2C2CCCCC2)n1,-1,5,8,8,-1,-1
CC(C)(C)OC(=O)NCCc1nnc(S(=O)(=O)Cc2ccc(Cl)cc2Cl)o1,0,46,69*,12,-2,-1
Cc1ccc(Nc2nc(N)nc(CN3CCN(C)CC3)n2)cc1C,1,-21,1,5,0,0
COc1nc(OC)nc(N2CCC(C(=O)Nc3cccc4ccccc34)CC2)n1,-4,-16,10,8,-1,0
CNC(=O)CN(C1CCCCC1)S(=O)(=O)c1ccc(F)cc1,42*,-5,4,-3,0,1
CCCn1c(=O)n(C)c(=O)c2c3oc(=O)c(NC(=O)c4ccc(F)cc4)cc3[nH]c21,2,14,-1,6,1,0
Cc1cccc(-n2ncc3c(NCc4ccco4)ncnc32)c1,1,-6,·,33*,-3,0
CC1CCCCN1C(=O)CSc1nnc(-c2c[nH]c3ccccc23)o1 (stereo unspecified),4,48,-14,-3,0,23*
COC(=O)c1ccc(CSc2nc3ccccc3c(=O)n2-c2ccc(OC)c(OC)c2)o1,5,-28,13,31*,0,0
c1ccc(-c2nc(-c3ccncc3)no2)cc1,0,·,-6,1,0,0
c1ccc(-c2cccc(-c3ccccn3)n2)nc1,-2,-5,59*,45*,-2,-2
Nc1nonc1-c1nc2ccccc2n1CC(=O)N1CCCCC1,0,15,7,5,0,0
C=C(C)COc1ccc(-c2[nH]ncc2-c2ccc(OC)c(OC)c2)c(O)c1,0,-14,40,37*,-1,1
Cc1cccc(-n2ncc3c(NCc4ccccc4)ncnc32)c1,1,18,11,26,0,0
c1ccc(-c2ccc(-c3nc(-c4ccncc4)no3)cc2)cc1,0,85*,-24,-4,-1,0
COC(=O)C1CCN(C(=O)C(C)Oc2ccc(Cl)cc2Cl)CC1 (stereo unspecified),90*,·,24,3,·,-2

# Assay outcomes from PubChem BioAssay.
